Measured values published in ChEMBL document CHEMBL1932939, “Synthesis and cytotoxic evaluation of thiourea and N-bis-benzothiazole derivatives: a novel class of cytotoxic agents” (Bioorg Med Chem Lett, 2012).

Legend:
B16-F10 = experiment: Cytotoxicity against mouse B16F10 cells after 48 hrs by MTT assay; format: functional, cell-based; settings: B16-F10, 48 h
Summary of the method: (§1)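 IC50 is taken as the concentration that gives a 50% drop in cell number relative to control cultures grown without inhibitor. Etoposide serves as the standard positive-control drug.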

U-937 = experiment: Cytotoxicity against human U937 cells after 48 hrs by MTT assay; format: functional, cell-based; summary of the method: as §1
THP-1 [1] = experiment: Cytotoxicity against human THP1 cells after 48 hrs by MTT assay; format: functional, cell-based; settings: THP-1, 48 h; summary of the method: as §1
THP-1 [2] = experiment: Ratio of IC50 for mouse B16F10 cells to IC50 for human THP1 cells after 48 hrs by MTT assay; format: functional
THP-1 [3] = experiment: Ratio of IC50 for human U937 cells to IC50 for human THP1 cells after 48 hrs by MTT assay; format: functional

SMILES | IC50 (B16-F10) [µM] | IC50 (U-937; Homo sapiens, U-937, 48 h) [µM] | IC50 (THP-1 [1]) [µM] | Ratio IC50 (THP-1 [2]) | Ratio IC50 (THP-1 [3]) | IC50 (U-937; u-937) [µM]
CCOc1ccc2nc(Nc3nc4ccccc4s3)sc2c1 | > 50 | > 50 | 37.1 |  |  | 
Cc1ccc2nc(Nc3nc4ccc(F)cc4s3)sc2c1 | 29.6 | > 50 | > 50 |  |  | 
Fc1ccc2nc(Nc3nc4ccc(Cl)cc4s3)sc2c1 | 41.9 | > 50 | 41 |  |  | 
COc1cc([C@@H]2c3cc4c(cc3[C@@H](O[C@@H]3O[C@@H]5CO[C@@H](C)O[C@H]5[C@H](O)[C@H]3O)[C@H]3COC(=O)[C@H]23)OCO4)cc(OC)c1O [ETOPOSIDE] | 18.7 |  |  | 9 | 9 | 
Fc1ccc2nc(NC(=S)Nc3ccc(Cl)cc3)sc2c1 | 48.1 | 18.7 | 31.2 |  |  | 
CCOc1ccc2nc(Nc3nc4ccc(F)cc4s3)sc2c1 | 33.2 | 26.6 | 39 |  |  | 
Fc1ccc(NC(=S)Nc2nc3c(Cl)cccc3s2)cc1 | > 50 | > 50 | > 50 |  |  | 
S=C(Nc1ccccc1)Nc1nc2ccccc2s1 | > 50 | > 50 | 36.5 |  |  | 
Clc1cccc2sc(Nc3nc4ccccc4s3)nc12 | 29.5 | > 50 | > 50 |  |  | 
Fc1ccc2nc(NC(=S)Nc3ccccc3)sc2c1 | > 50 | > 50 | 46.6 |  |  | 
CCOc1ccc2nc(NC(=S)Nc3ccccc3)sc2c1 | > 50 | 37.7 | 43.8 |  |  | 
Cc1ccc2nc(Nc3nc4ccccc4s3)sc2c1 | > 50 | 48.4 | 34.2 |  |  | 
S=C(Nc1ccc(Cl)cc1)Nc1nc2ccccc2s1 | > 50 | > 50 | 39 |  |  | 
S=C(Nc1ccccc1)Nc1nc2c(Cl)cccc2s1 | > 50 | > 50 | 31.8 |  |  | 
Fc1ccc2nc(Nc3nc4ccccc4s3)sc2c1 | > 50 | 40.6 | > 50 |  |  | 43.5
Cc1ccc2nc(NC(=S)Nc3ccccc3)sc2c1 | > 50 | > 50 | > 50 |  |  | 
Cc1ccc2nc(NC(=S)Nc3ccc(F)cc3)sc2c1 | > 50 | > 50 | 36.9 |  |  | 
CCOc1ccc2nc(NC(=S)Nc3ccc(F)cc3)sc2c1 | > 50 | 28.1 | 39.5 |  |  | 
Fc1ccc2nc(Nc3nc4c(Cl)cccc4s3)sc2c1 | > 50 | > 50 | 36.2 |  |  | 
c1ccc2sc(Nc3nc4ccccc4s3)nc2c1 | > 50 | 40 | 28.8 |  |  | 
Fc1ccc(NC(=S)Nc2nc3ccc(F)cc3s2)cc1 | 47.7 | 16.2 | 34.6 |  |  | 
Fc1ccc2nc(Nc3nc4ccc(F)cc4s3)sc2c1 | 47.5 | 27.4 | 17.5 |  |  | 
Clc1ccc2nc(Nc3nc4ccccc4s3)sc2c1 | > 50 | > 50 | 45.4 |  |  | 
Fc1ccc(NC(=S)Nc2nc3ccccc3s2)cc1 | > 50 | 32 | 26.7 |  |  | 
